Measured values: ChEMBL document CHEMBL4732065 (Eur J Med Chem, 2021)
Values after ≈ are worked out from the molar mass of the structure shown.

How the values were obtained:
Cytochrome P450 1B1 [1] = molecular target: T1, Cytochrome P450 1B1 (Homo sapiens, UniProt Q16678); test: Inhibition of recombinant human CYP1B1 using 7-ethoxyresorufin as substrate after 35 mins in presence of NADP+ by EROD assay
T1 sequence (Q16678 whole entry): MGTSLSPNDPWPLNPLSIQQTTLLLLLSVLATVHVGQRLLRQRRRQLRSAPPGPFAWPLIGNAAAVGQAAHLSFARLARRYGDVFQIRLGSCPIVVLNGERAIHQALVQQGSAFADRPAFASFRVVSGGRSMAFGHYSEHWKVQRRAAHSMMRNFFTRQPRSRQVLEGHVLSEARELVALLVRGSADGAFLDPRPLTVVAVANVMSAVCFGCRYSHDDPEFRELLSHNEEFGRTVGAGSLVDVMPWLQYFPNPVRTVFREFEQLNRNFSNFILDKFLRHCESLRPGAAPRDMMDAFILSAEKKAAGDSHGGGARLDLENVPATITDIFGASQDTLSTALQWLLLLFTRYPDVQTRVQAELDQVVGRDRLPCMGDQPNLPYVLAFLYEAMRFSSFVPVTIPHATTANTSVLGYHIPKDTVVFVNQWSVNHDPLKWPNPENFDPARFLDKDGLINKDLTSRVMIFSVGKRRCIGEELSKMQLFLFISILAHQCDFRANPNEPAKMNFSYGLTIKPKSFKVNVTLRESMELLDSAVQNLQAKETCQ
How it was run: (§1)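 Recombinant human CYP1 Supersomes co-expressing P450 reductase; 20 fmol CYP1B1, 10 fmol CYP1A1 or 60 fmol CYP1A2 per well. Incubated at 37 °C (1B1 35 min, 1A1 15 min, 1A2 50 min).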

Cytochrome P450 1A1 = molecular target: T2, Cytochrome P450 1A1 (Homo sapiens, UniProt P04798); test: Inhibition of recombinant human CYP1A1 using 7-ethoxyresorufin as substrate after 15 mins in presence of NADP+ by EROD assay; type: ADME
T2 sequence (P04798 whole entry): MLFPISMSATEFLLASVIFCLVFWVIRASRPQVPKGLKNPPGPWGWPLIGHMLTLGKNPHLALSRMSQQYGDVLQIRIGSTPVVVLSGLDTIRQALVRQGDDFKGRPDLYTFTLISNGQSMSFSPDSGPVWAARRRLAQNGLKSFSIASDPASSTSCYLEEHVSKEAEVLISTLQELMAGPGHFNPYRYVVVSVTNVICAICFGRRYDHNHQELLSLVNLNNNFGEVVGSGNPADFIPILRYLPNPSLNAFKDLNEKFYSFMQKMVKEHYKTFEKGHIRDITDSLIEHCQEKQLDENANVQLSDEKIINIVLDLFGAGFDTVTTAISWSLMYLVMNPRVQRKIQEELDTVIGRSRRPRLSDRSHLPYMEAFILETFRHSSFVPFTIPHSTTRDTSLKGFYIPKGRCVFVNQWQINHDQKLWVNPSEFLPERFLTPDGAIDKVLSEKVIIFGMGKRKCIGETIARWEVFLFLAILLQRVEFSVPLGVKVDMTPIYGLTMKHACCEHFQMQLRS
How it was run: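 Recombinant human CYP1 Supersomes co-expressing P450 reductase; 20 fmol CYP1B1, 10 fmol CYP1A1 or 60 fmol CYP1A2 per well. Incubated at 37 °C (1B1 35 min, 1A1 15 min, 1A2 50 min). Stopped with cold methanol; fluorescence read at 544/590 nm; triplicates.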

Cytochrome P450 1A2 = molecular target: T3, Cytochrome P450 1A2 (Homo sapiens, UniProt P05177); test: Inhibition of recombinant human CYP1A2 using 7-ethoxyresorufin as substrate after 50 mins in presence of NADP+ by EROD assay; type: ADME; how it was run: as §1
T3 sequence (P05177 whole entry): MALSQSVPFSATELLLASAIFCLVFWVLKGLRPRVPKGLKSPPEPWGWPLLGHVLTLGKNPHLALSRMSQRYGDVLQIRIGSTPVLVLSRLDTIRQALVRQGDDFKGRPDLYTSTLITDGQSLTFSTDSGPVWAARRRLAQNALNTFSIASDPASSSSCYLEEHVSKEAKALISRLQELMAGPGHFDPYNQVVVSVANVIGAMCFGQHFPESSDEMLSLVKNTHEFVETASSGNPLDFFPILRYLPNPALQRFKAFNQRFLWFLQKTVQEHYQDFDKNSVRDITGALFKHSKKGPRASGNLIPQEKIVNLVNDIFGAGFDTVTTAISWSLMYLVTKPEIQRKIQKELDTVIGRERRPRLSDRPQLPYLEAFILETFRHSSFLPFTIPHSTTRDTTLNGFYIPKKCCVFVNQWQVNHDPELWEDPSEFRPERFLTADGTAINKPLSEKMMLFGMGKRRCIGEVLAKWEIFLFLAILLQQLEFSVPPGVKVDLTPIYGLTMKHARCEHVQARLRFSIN

Homo sapiens [2] = organism: Homo sapiens; test: Selectivity index, ratio of IC50 for recombinant human CYP1A1 to IC50 for recombinant human CYP1B1
Homo sapiens [3] = organism: Homo sapiens; test: Selectivity index, ratio of IC50 for recombinant human CYP1A2 to IC50 for recombinant human CYP1B1
[4] = Water solubility of compound by HPLC analysis; type: physicochemical
How it was run: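 Compound stocks at 5 mg/mL in DCM/MeOH were diluted in MeOH to 125–2000 µg/mL (500–5000 µg/mL for the salt form) and run on C18 HPLC with detection at 360 nm for calibration. A 10 µL injection of supersaturated aqueous solution, diluted if needed, was then analysed. Solubility was calculated from the linear regression.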

Cytochrome P450 1B1 [5] = molecular target: T1, Cytochrome P450 1B1; test: Potency index, ratio of IC50 of ANF to IC50 of compound for inhibition of human recombinant CYP1B1; settings: read-out: Ratio IC50

Compound | IC50 (Cytochrome P450 1B1 [1]) [nM] | IC50 (Cytochrome P450 1A1) [nM] | IC50 (Cytochrome P450 1A2) [nM] | Ratio IC50 (Homo sapiens [2]) | Ratio IC50 (Homo sapiens [3]) | solubility [4] [µg/mL] | selectivity ratio (Cytochrome P450 1B1 [5])
COc1ccc(OC)c2c1c(OC)cc1c(=O)cc(-c3ccc(N)nc3)oc12 | 0.98 | 30.8 | 108 | 31.4 | 110 | 311 (≈ 822 µM) | 
COc1ccc(OC)c2c1c(OC)cc1c(=O)cc(-c3ccc(F)cn3)oc12 | 0.07 | 16.8 | > 1000 | 240 | > 14300 | < 5 | 84
COc1ccc(OC)c2c1c(OC)cc1c(=O)cc(-c3cncc(F)c3)oc12 | 0.98 | 17.7 | 141 | 18.1 | 144 |  | 5
O=c1cc(-c2ccccc2)oc2c1ccc1ccccc12 [ALPHA-NAPHTHOFLAVONE] |  |  |  |  |  | < 5 | 
COc1ccc(OC)c2c1c(OC)cc1c(=O)cc(-c3ccnc(N)c3)oc12 | 20.6 | 15.3 | > 1000 | 0.7 | > 48.5 |  | 
COc1ccc(OC)c2c1c(OC)cc1c(=O)cc(-c3cccs3)oc12 | 4.8 | 4.4 | 40.4 | 0.9 | 8.4 |  | 
COc1ccc(OC)c2c1c(OC)cc1c(=O)cc(-c3cc(Cl)cc(N4CCN(C)CC4)c3)oc12 | 519 | > 1000 | > 1000 | > 1.9 | > 1.9 |  | 
COc1ccc(OC)c2c1c(OC)cc1c(=O)cc(-c3cncc(C)c3)oc12 | 1.3 | 6.9 | 161 | 5.3 | 124 |  | 5

More lines, in order of falling IC50 (Cytochrome P450 1B1 [1]), values ahead:

IC50 (Cytochrome P450 1B1 [1]) [nM] | IC50 (Cytochrome P450 1A1) [nM] | IC50 (Cytochrome P450 1A2) [nM] | Ratio IC50 (Homo sapiens [2]) | Ratio IC50 (Homo sapiens [3]) | solubility [4] [µg/mL] | Compound | selectivity ratio (Cytochrome P450 1B1 [5])
658 | > 1000 | > 1000 | > 1.5 | > 1.5 |  | COc1ccc(OC)c2c1c(OC)cc1c(=O)cc(-c3ccc(O)nc3)oc12 | 
4.1 | 16.5 | > 1000 | 4 | > 244 |  | COc1ccc(OC)c2c1c(OC)cc1c(=O)cc(-c3c[nH]c4ccccc34)oc12 | 
1.3 | 38.9 | 623 | 29.9 | 479 |  | COc1ccc(OC)c2c1c(OC)cc1c(=O)cc(-c3ccc(Br)cn3)oc12 | 
1.1 | 8 | 742 | 7.3 | 674 |  | COc1ccc(OC)c2c1c(OC)cc1c(=O)cc(-c3cncc(Br)c3)oc12 | 5
